Publication PMC4229023 (Biomacromolecules, 2014)

What was measured:
[1] = Maximum tolerated dose study; type: in vivo, CD-1 mice
Method in brief: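 Body weight and survival were checked daily for 2 weeks. MTD was taken as the highest dose causing neither more than 15% body-weight loss nor any death within 2 weeks.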

Plasma pharmacokinetics = type: in vivo; conditions: 5 mg DOX/kg i.v., female BALB/c mice
[2] = test system: 4T1.2 mouse breast cancer cell line; assay: MTT cytotoxicity; type: cell-based; conditions: 4T1.2 cells
[3] = test system: HCT-116 human colon carcinoma cell line; assay: MTT cytotoxicity; type: cell-based; conditions: HCT-116 cells
PC-3 xenografts = conditions: cited from earlier work

What does the source list for `COc1cccc2c1C(=O)c1c(O)c3c(c(O)c1C2=O)C[C@@](O)(C(=O)CO)C[C@@H]3O[C@H]1C[C@H](N)[C@H](O)[C@H](C)O1` [DOX, Doxorubicin]?
tolerability ([1]; 10 mg/kg DOX): well tolerated; decrease in the body weight ([1]; 15 mg DOX/kg): > 15%; Animal death ([1]; 15 mg DOX/kg i.v., n = 4, listed as free DOX): death of all treated mice; maximum tolerated dose (MTD) ([1]; DOX dose, single i.v. dose, female CD-1 mice, 2 weeks): ~10 mg/kg; Cmax (Plasma pharmacokinetics): 3.59 µg/mL; Vd (Plasma pharmacokinetics): 7.34 L/kg; T1/2 (Plasma pharmacokinetics; noncompartmental): 1.74 h; AUC0-inf (Plasma pharmacokinetics; plasma): 3.43 µg·h/mL

With `CC(C)=CCC/C(C)=C/CC/C(C)=C/CSc1ccccc1C(=O)O` [FTS, S-trans, trans-farnesylthiosalicylic acid] as the compound, how does the “cytotoxicity of drug-free carriers and FTS” value [2] read?
Its value is “inhibited the tumor cell growth in a concentration-dependent manner”.

What about the “cytotoxicity of drug-free carriers and FTS” value [3] of the same compound?
The value was “inhibited the tumor cell growth in a concentration-dependent manner”.

With `CCCCCCCCCCCCCCCCCCN1C(=CC=CC=CC2=[N+](CCCCCCCCCCCCCCCCCC)c3ccccc3C2(C)C)C(C)(C)c2ccccc21.[O-][Cl+3]([O-])([O-])[O-]` [free DiD dye, 1,1′-dioctadecyl-3,3,3′,3′-tetramethylindodicarbocyanine perchlorate] as the compound, how does the “tumor accumulation (NIRF imaging)” value (PC-3 xenografts) read?
Its value is “No obvious tumor accumulation”.
